Screens from PubChem BioAssay.
tim10-1 inh: inhibits growth of tim10-1 mutant yeast | S. cerevisiae tim10-1 ts strain growth, BacTiter-Glo, 24 h | inhibition, % at 20 µM | 2.2% of 330,000 active;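 active = inhibition of at least 40%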;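 also: mutant grown at 25 °C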
UPR XBP1 act: adaptive UPR (XBP1) activation. CHO-XBP1 luciferase reporter, IRE1-XBP1 UPR activation, luminescence; percent of tunicamycin response, DMSO as zero. activation, % at 20 µM. 0.33% of 330,000 active. AID 463104;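 active = versus positive control, 20 µM dose yields 30% or more activation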
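Material: CHO cell line with stable XBP1 luciferase reporter; buffer or medium: F12 medium containing 10% fetal bovine serum; compound: single point, 20 µM final compound, 1% DMSO; incubation: 6 h treatment, 37 °C; measured by: glow luminescence from Steady-Glo reagent; evaluation: activation, % of tunicamycin; control set: tunicamycin high, DMSO low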
UPR CHOP act: apoptotic UPR (CHOP) activation; CHO-CHOP luciferase reporter, luminescence; percent of tunicamycin response over DMSO baseline; activation, % at 10 µM; 0.34% of 330,000 active; AID 449763;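 active = at 10 µM dose, activation of 40% or more, normalized to positive control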
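Assay system: CHO-CHOP cells, stable luciferase reporter of PERK-eIF2a-CHOP signalling / Buffer or medium: F12 plus 10% serum / Compound dosing: one dose, 10 µM in 0.5% DMSO / Times: 6 h compound treatment, 37 °C / Technique: luciferase luminescence / Read-out: % reporter activation, DMSO baseline versus tunicamycin full activation / Benchmarks: tunicamycin and DMSO controls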
TIM10 inh: TIM10 yeast growth inhibition; S. cerevisiae TIM10 strain growth, BacTiter-Glo luminescence, 24 h; inhibition, % at 10 µM; 1.4% of 330,000 active;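 active = inhibition of 40% or more at the single tested concentration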;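 also: wild-type TIM10 isogenic control strain grown at permissive 25 °C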
tim23-1 inh: inhibits growth of tim23-1 mutant yeast. 1.3% of 330,000 active. inhibition, % at 20 µM. S. cerevisiae tim23-1 growth, BacTiter-Glo luminescence, 24 h;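 active = growth inhibition of the mutant yeast at or above 50%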;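 also: temperature-sensitive mutant grown at 25 °C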
tim10-1 conf: confirmation of tim10-1 mutant yeast growth inhibitors. S. cerevisiae tim10-1 ts strain growth, BacTiter-Glo, 24 h. inhibition, % at 20 µM. AID 463213. shares compounds with tim10-1 inh. 56% of 7,400 active;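 active = inhibition of yeast growth at or above a set limit in either of two repeat tests at 20 µM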;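 also: tim10-1 mutant grown at permissive 25 °C to find synthetic lethal compounds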
Hits are given with their value; n = inactive; x = no result given. Hits are enriched below; roughly 3.9% of the tested compounds scored in any of these assays.

SMILES	tim10-1 inh	UPR XBP1 act	UPR CHOP act	TIM10 inh	tim23-1 inh	tim10-1 conf
O=C(COC(=O)C1(c2ccc(Cl)cc2)CCCC1)Nc1ncc(C(F)(F)F)cc1Cl	42	n	n	n	n	n
COc1ccc(CCNS(=O)(=O)c2ccc(OC)cc2)cc1	44	n	n	n	n	n
COc1ccc(OC)c(NC(=O)CSc2nc3n[nH]c(C)c3c(=N)n2-c2cccc(Cl)c2C)c1	42.6	n	n	n	n	n
COc1ccc(/C=C2/N=C(c3cccs3)OC2=O)cc1OC(C)C	42.3	n	n	n	n	30.2
CCOC(=O)N1CCN(C(=O)c2ccc(NC(=O)c3ccc(C)cc3)cc2)CC1	44	n	n	n	n	n
O=C(COC(=O)CNC(=O)c1ccc(Cl)cc1Cl)NC1CCCCCCC1	n	n	n	n	n	x
CC1Cc2ccccc2N1C(=S)NC(=O)c1ccco1 (stereo not drawn)	40	n	n	n	n	36
C[C@@H]1CC=C[C@H]2[C@H]1C(=O)N(Cc1ccccc1)[C@H]2c1ccc(C(F)(F)F)cc1	n	n	n	n	n	x
Cc1ccsc1C1NC(=O)c2c(sc3c2CCCC3)N1 (stereo not drawn)	48	n	n	n	n	35
Cc1ccccc1NC(=O)Cc1nnc(SCC(=O)NC2=NCCS2)n1C	n	n	n	n	n	x
COc1cccc(Nc2ncccc2C(=O)Nc2ccccc2)c1	53	n	n	n	n	38
COC(=O)c1cc(C(=O)c2c(C)cc3ccccn23)cc([N+](=O)[O-])c1	n	n	n	n	n	x
CCCn1cc(SCC(=O)Nc2ccc3c(c2)OCO3)c2ccccc21	43	n	n	n	n	n
Cc1ccccc1CSCC(=O)N1CCN(c2ccccc2)CC1	44	n	n	n	n	n
c1ccc2c(c1)NC1(CCCCC1)n1c-2nc2ccccc21	n	n	n	n	n	x
Cc1ccc(-c2csc3ncnc(N4CCN(c5ccccc5O)CC4)c23)cc1	44	n	n	n	n	n
COc1ccc(-n2c(SCC(=O)Nc3ccc4c(c3)OCO4)nc3ccccc3c2=O)cc1	40	n	n	n	n	n
CC(C)(C)n1nnnc1C(c1cccnc1)N(Cc1ccccc1)Cc1cccs1 (stereo not drawn)	56.3	n	n	n	n	33.0
CCCc1cc(=O)[nH]c(SCC(=O)Nc2sc3c(c2C#N)CCC(C)C3)n1 (stereo not drawn)	47	n	n	n	n	n
Nc1ccc(-c2nc3ccccc3[nH]2)cc1	n	n	n	n	n	x
CN(CCOc1ccc(Cl)cc1)C(=O)C1CCN(C(=O)c2ccc(Cl)cc2)CC1	n	n	n	n	n	x
CCN(CC)C(=O)[C@H]1C[C@H](CC(=O)NC/C=C(\C)CCC=C(C)C)C(=O)N2CCc3c([nH]c4cc(CCC(=O)N(C)C)ccc34)[C@]12C	n	n	n	n	n	x
Fc1ccc(CNc2nc(-c3cccnc3)nc3ccccc23)cc1	n	n	n	n	n	x
O=C(NCCc1ccc(Cl)cc1)C1COc2ccccc2O1 (stereo not drawn)	n	n	n	n	n	x
O=C(NCCC(=O)N1CCN(Cc2c(F)cccc2Cl)CC1)c1ccc(Cl)cc1	n	n	n	n	n	x
SMILES	tim10-1 inh	UPR XBP1 act	UPR CHOP act	TIM10 inh	tim23-1 inh	tim10-1 conf
O=C(CC1CCCC1)NNC(=O)c1ccc(Br)cc1	n	n	n	n	n	x
Cc1cc(C)cc(OCC(=O)N2N=C(C(F)(F)F)CC2(O)C(C)(C)C)c1 (stereo not drawn)	46.0	n	n	n	n	34.1
O=[N+]([O-])c1ccc(N/N=C/c2c[nH]c3ccccc23)cc1	n	n	n	n	n	x
Cc1cccc(Oc2coc3cc(O)ccc3c2=O)c1	48	n	n	n	n	n
Cc1cc(SCC(=O)NC(=O)NCc2ccco2)nc2ccccc12	43.0	n	n	n	n	34.6
O=C(Cc1ccccc1)NC(C(=O)O)C(O)c1ccc([N+](=O)[O-])cc1 (stereo not drawn)	n	n	n	n	n	x
CC(=O)Nc1ccc(S(=O)(=O)NC2C3(C)CCC(C3)C2(C)C)cc1 (stereo not drawn)	n	n	n	n	n	x
O=C(COC(=O)c1ccc([N+](=O)[O-])o1)Nc1ccc(N2CCOCC2)cc1	n	n	n	n	n	x
CCOc1ccc(-n2cc(-c3ccccc3)c3c(=O)[nH]cnc32)cc1	55	n	n	n	n	40
Cc1nc2ccc(NC(=O)CSc3ccccc3)cc2s1	n	n	n	n	n	x
O=C(CCc1cn2ccccc2n1)NC1CCCc2c1cnn2-c1ccccc1F (stereo not drawn)	n	n	n	n	n	x
CCc1ccc(S(=O)(=O)/N=C2\C=C(Nc3ccc(C(=O)O)cc3)C(=O)c3ccccc32)cc1	n	n	n	n	n	x
COc1ccc(-n2c(C)c(C)c3c(N)ncnc32)cc1	n	n	n	n	n	x
Cc1nn(-c2ccccc2)c2[nH]c(=O)c(CNc3ccc4c(c3)OCCO4)cc12	n	n	n	n	n	x
O=C(N/N=C/c1coc2ccccc2c1=O)c1cc(O)cc(O)c1	n	n	n	n	n	x
Cc1nc2ccccc2c(=O)n1-c1cccc(NC(=O)c2cccs2)c1	n	n	n	n	n	x
O=[N+]([O-])c1ccccc1N/N=C/c1c[nH]c2ccccc12	69	n	n	n	n	57
CCSc1ccc2c(c1)N(CCCN1CCN(C)CC1)c1ccccc1S2	42	n	n	n	n	31
CN(C)S(=O)(=O)c1cccc2c1C(=O)c1ccccc1C2=O	n	n	n	n	n	x
Oc1c(Br)cc(C=Nc2ccc3nc(-c4ccccc4)[nH]c3c2)c(O)c1Br	n	n	n	n	n	x
CCC(C)Nc1nc(-c2cccc(OC)c2O)nc2ccccc12 (stereo not drawn)	n	n	n	n	n	x
O=C(c1ccc2nc(N3CCOCC3)sc2c1)N1CCC(Cc2ccccc2)CC1	53.8	n	n	n	n	43.4
O=C(c1nc2ccccc2s1)N1CCN(c2ccccn2)CC1	45.2	n	n	n	n	n
COc1ccc(C)cc1NC(=O)c1ccc2c(=O)n3c(nc2c1)CCCCC3	40.5	n	n	n	n	n
CC1CCN(S(=O)(=O)c2cc(C(=O)Nc3ccccn3)ccc2Br)CC1	n	n	n	n	n	x
